Test results taken from ChEMBL document CHEMBL1131319, “(3R,4S)-3-[4-(4-fluorophenyl)-4-hydroxypiperidin-1-yl]chroman-4,7-diol: a conformationally restricted analogue of the NR2B subtype-selective NMDA antagonist (1S,2S)-1-(4-hydroxyphenyl)-2-(4-hydroxy-4-phenylpiperidino)- 1-propanol” (J Med Chem, 1998).
Calls of active or inactive are those of the source. The calls are words filed in the database; no cut-off is given here.

What was measured:
[1] = Displacement of racemic [3H]CP-101606 from rat forebrain membrane N-methyl-D-aspartate glutamate receptor 2B
[2] = molecular target: T1, Glutamate receptor ionotropic, NMDA 2B (Rattus norvegicus, UniProt Q00960); assay: Ability to displace of racemic […] of [3H]CP-101606 binding to N-methyl-D-aspartate glutamate receptor 2B in rat forebrain membranes.; assay type: cell membranes, Membrane
T1 sequence (Q00960 whole entry): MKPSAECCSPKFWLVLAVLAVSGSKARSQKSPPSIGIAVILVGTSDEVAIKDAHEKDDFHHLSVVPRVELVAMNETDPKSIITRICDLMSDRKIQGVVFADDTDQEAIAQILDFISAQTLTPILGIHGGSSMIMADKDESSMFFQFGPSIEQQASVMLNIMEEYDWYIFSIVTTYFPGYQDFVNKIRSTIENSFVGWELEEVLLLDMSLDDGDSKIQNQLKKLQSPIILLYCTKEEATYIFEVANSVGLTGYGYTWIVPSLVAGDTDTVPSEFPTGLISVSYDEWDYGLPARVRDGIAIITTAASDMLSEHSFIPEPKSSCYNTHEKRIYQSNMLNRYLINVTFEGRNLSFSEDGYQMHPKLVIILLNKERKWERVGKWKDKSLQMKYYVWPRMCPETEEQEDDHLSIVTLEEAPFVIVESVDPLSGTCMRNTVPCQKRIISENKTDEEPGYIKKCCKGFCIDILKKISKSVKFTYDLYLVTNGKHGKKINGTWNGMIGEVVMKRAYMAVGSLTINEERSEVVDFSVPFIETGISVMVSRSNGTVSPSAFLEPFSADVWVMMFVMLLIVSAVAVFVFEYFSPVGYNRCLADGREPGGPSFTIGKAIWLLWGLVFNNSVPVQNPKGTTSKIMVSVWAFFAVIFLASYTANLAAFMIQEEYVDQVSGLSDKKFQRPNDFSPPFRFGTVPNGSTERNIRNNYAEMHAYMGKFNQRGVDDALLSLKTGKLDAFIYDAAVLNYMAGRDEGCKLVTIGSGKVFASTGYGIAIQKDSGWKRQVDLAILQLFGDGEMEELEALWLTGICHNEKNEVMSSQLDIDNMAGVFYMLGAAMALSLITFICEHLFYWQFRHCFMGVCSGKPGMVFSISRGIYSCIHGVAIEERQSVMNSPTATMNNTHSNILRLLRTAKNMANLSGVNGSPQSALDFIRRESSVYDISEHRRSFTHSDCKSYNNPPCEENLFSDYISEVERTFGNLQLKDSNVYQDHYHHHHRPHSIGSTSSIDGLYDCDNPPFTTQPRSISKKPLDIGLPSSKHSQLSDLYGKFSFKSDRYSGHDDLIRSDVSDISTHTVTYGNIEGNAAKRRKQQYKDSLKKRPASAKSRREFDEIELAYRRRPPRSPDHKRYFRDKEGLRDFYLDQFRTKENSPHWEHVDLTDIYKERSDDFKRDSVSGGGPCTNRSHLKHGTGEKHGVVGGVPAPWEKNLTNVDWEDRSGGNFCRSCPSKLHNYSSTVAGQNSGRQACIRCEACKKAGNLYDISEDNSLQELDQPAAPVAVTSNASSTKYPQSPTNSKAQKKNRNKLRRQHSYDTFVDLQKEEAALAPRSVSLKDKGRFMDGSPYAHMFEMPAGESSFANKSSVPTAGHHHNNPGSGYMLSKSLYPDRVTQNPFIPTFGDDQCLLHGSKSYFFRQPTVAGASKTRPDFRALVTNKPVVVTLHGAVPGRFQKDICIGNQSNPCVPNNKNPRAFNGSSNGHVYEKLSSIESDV

[3] = species: Rattus norvegicus; assay: Compound was tested for neuroprotection against NMDA-Induced toxicity in cultured rat hippocampal neurons.; assay type: functional
[4] = test system: Rattus norvegicus; assay: Compound was evaluated in vivo for blockade of haloperidol induced catalepsy in rat when administered perorally.; assay type: functional; settings: po
Method in brief: (§1)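 Rats given haloperidol were scored for catalepsy as remaining perched on an elevated bar. Test drug was given peripherally beforehand. ED50 in mg/kg ± SEM.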

[5] = test system: Rattus norvegicus; assay: Compound was evaluated in vivo for blockade of haloperidol induced catalepsy in rat when administered subcutaneously; assay type: functional; settings: sc; method in brief: as §1
[6] = test system: Rattus norvegicus; assay: Compound was evaluated in vivo for blockade of haloperidol induced catalepsy in rat when administered perorally; assay type: functional; settings: po; method in brief: as §1
[7] = molecular target: T1, Glutamate receptor ionotropic, NMDA 2B; assay: Compound was evaluated for its blocking effect against N-methyl-D-aspartate glutamate receptor 2B; design: species or system xenopus oocytes
[8] = test system: Mus musculus; assay: Compound was evaluated in vivo for blockade of NMDA-stimulated fos induction in mouse when administered intravenously.; assay type: functional; settings: iv
[9] = test system: Rattus norvegicus; assay: Compound was evaluated for blockade of CSD in rats; rat protected /tested(mg/kg iv bolus+mg/kgh iv infusion) = 0/2 (0.2+0.2); assay type: functional, organism-based
[10] = Compound was evaluated for blockade of CSD as rats protected/ rats tested after a iv dose of 0.2 mg/kg followed by an infusion of 0.2 mg/kg/h; 0/2; assay type: functional, organism-based
[11] = Compound was evaluated for blockade of CSD as rats protected/ rats tested after a iv dose of 0.6 mg/kg followed by an infusion of 0.6 mg/kgh; 2/3; assay type: functional, organism-based
[12] = test system: Rattus norvegicus; assay: Compound was evaluated for blockade of CSD in rats; rat protected /tested(mg/kg iv bolus+mg/kgh iv infusion) = 2/3 (0.6+0.6); assay type: functional, organism-based
[13] = Compound was evaluated for blockade of CSD as rats protected/ rats tested after a iv dose of 2 mg/kg followed by an infusion of 2 mg/kgh; 2/2; assay type: functional, organism-based
[14] = species: Rattus norvegicus; assay: Compound was tested for neuroprotection against NMDA-Induced toxicity in cultured hippocampal neurons.; assay type: functional
Method in brief: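 Neuron loss was induced by NMDA or glutamate in primary rat hippocampal neuron cultures, and inhibition of that loss was measured.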

[15] = test system: Mus musculus; assay: Compound was evaluated in vivo for blockade of NMDA-stimulated fos induction in mouse; assay type: functional

Row | SMILES | IC50 [1] [nM] | IC50 ([3]; Rattus norvegicus) [nM] | also measured
1 | Oc1ccc2c(c1)OC[C@@H](N1CCC(O)(c3ccc(C(F)(F)F)cc3)CC1)[C@H]2O | 20 |  | 
2 | Oc1ccc2c(c1)OC[C@@H](N1CCC(O)(c3ccc(F)cc3)CC1)C2 |  |  | IC50 [2]: 300 nM
3 | Oc1ccc2c(c1)OC[C@@H](N1CCC(c3ccccc3)CC1)[C@H]2O |  | 25 | 
4 | Oc1ccc2c(c1)OC1C[C@]1(N1CCC(O)(c3ccc(F)cc3)CC1)[C@H]2O (stereo not given in full) |  | 1000 | 
5 | Oc1ccc2c(c1)OC[C@@H](N1CCC(O)(c3ccccc3)CC1)[C@@H]2O |  | 383 | 
6 | Oc1ccc2c(c1)OC[C@H](N1CCC(O)(c3ccc(F)cc3)CC1)[C@@H]2O | 35 | 11 | ED50 [4]: 6.8 mg/kg; ED50 [5]: 1.1 mg/kg
7 | Oc1ccc2c(c1)OC[C@@H](N1CCC(O)(CCc3ccccc3)CC1)[C@H]2O |  | 20 | 
8 | Oc1ccc2c(c1)OC[C@@H](N1CCC(Cc3ccccc3)CC1)[C@H]2O | 130 | 160 | 
9 | CO[C@H]1c2ccc(O)cc2OC[C@H]1N1CCC(O)(c2ccc(F)cc2)CC1 | > 300 |  | 
10 | Oc1ccc2c(c1)OC[C@@H](N1CCC(O)(Cc3ccccc3)CC1)[C@H]2O |  | 533 | 
11 | Oc1cc2c(cc1F)[C@H](O)[C@H](N1CCC(O)(c3ccc(F)cc3)CC1)CO2 | 17 | 23 | 
12 | COc1ccc2c(c1)OC[C@@H](N1CCC(O)(c3ccc(F)cc3)CC1)[C@H]2O | > 300 |  | 
13 | Oc1ccc2c(c1)OC[C@H](N1CCC(O)(c3ccccc3)CC1)[C@@H]2O | 107 | 108 | 
14 | Oc1ccc2c(c1)OC[C@@H](N1CCC(O)(c3ccccc3)CC1)[C@H]2O (stereo in doubt; 3a) | 54 |  | IC50 [3]: 129 nM
15 | Oc1ccc2c(c1)OC[C@@H](N1CCC(O)(c3ccccc3)CC1)[C@H]2O (stereo in doubt; 5a) | 31 |  | IC50 [3]: 9 nM
16 | Oc1ccc2c(c1)OC[C@@H](N1CCC(O)(c3ccc(F)cc3)CC1)[C@H]2O (stereo in doubt; 10a) | 28 | 5 | 
17 | Oc1ccc2c(c1)OC[C@@H](N1CCC(O)(c3ccc(F)cc3)CC1)[C@H]2O (stereo in doubt; 12a) [listing 1 of 2 here] | 18 |  | ED50 [6]: 1.2 mg/kg; IC50 [7]: 206 nM; ED50 [8]: 4 mg/kg; IC50 [3]: 4 nM; ED50 [5]: 0.3 mg/kg
18 | Oc1ccc2c(c1)OC[C@@H](N1CCC(O)(c3ccc(F)cc3)CC1)[C@H]2O (stereo in doubt; 12a) [listing 2 of 2 here] |  |  | Blockade effect [9]: inactive; Ratio [10]: inactive; Ratio [11]: Partially active; Blockade effect [12]: Partially active; Ratio [13]: Active
19 | C[C@@H]([C@@H](O)c1ccc(O)cc1)N1CCC(O)(c2ccccc2)CC1 [TRAXOPRODIL] | 27 |  | IC50 [14]: 11 nM; ED50 [15]: 1 mg/kg; ED50 [5]: 0.4 mg/kg
